# Experimental data gathered from unrelated publications.
# Compare with care: the assays were run in different laboratories.
# Organism: Mycobacterium tuberculosis
# Effect on: microbial growth
Compound,assay,system,conditions,MIC
NNC(=O)c1ccncc1,resazurin,H37RV,7 days,0.05 µg/mL
CCOC(=O)c1c(-c2ccc(OC)cc2)oc2ccc(O)c(CN3CCN(Cc4cn(C[C@H]5O[C@H](O[C@H]6O[C@H](CO)[C@@H](O)[C@H](O)[C@H]6O)[C@H](O)[C@@H](O)[C@@H]5O)nn4)CC3)c12,,CDC1551,,5.3 µM
NC(=S)NN=Cc1ccc(OC(=O)CN2C(=O)CSC2=O)c(Cl)c1,resazurin,H37RV,,5.17 µM
CCc1cc(=O)c2c(OCC3CO3)c3ccoc3c(OC)c2o1 (stereo not shown),resazurin,H37RV,21 days,128 µg/mL
O=[N+]([O-])c1cn2c(n1)OC[C@@H](OCc1ccc(OC(F)(F)F)cc1)C2,,H37RV,,0.31 µM
COc1ccc(CCNc2cc(-c3ccccn3)nc3nncn23)cc1,,H37RV,,0.39 µM
CCc1cc(=O)c2c(OCC(O)CN3CCOCC3)c3ccoc3c(OC)c2o1 (stereo not shown),resazurin,,21 days,64 µg/mL
COC(=O)C=C1SC(=NN=Cc2ccc(OC(=O)CN3C(=O)CSC3=O)cc2)NC1=O,resazurin,H37RV,,34.6 µM
Cc1nnc2nc(-c3ccccn3)cc(NCCc3ccc(Cl)cc3)n12,,H37RV,,24 µM
CCOC(=O)c1c(-c2ccc(OC)cc2)oc2ccc(OCc3cn(C[C@H]4O[C@H](O[C@H]5O[C@H](CO)[C@@H](O)[C@H](O)[C@H]5O)[C@H](O)[C@@H](O)[C@@H]4O)nn3)c(CN3CCCCC3)c12,,CDC1551,,77.3 µM
CCc1ccc(CCNc2cc(-c3ccccn3)nc3cc(Br)nn23)cc1,,H37RV,,21 µM
CCc1cc(=O)c2c(OCC(O)CN3CCCCC3)c3ccoc3c(OC)c2o1 (stereo not shown),resazurin,H37RV,21 days,64 µg/mL
COc1c(N2C[C@@H]3CCCN[C@@H]3C2)c(F)cc2c(=O)c(C(=O)O)cn(C3CC3)c12,,H37RV,,0.125 µg/mL
Brc1ccc(CCNc2cc(-c3ccccn3)nc3nncn23)cc1,,H37RV,,1.1 µM
CO[C@H]1/C=C/O[C@@]2(C)Oc3c(C)c(O)c4c(O)c(c(/C=N/N5CCN(C)CC5)c(O)c4c3C2=O)NC(=O)/C(C)=C\C=C\[C@H](C)[C@H](O)[C@@H](C)[C@@H](O)[C@@H](C)[C@H](OC(C)=O)[C@@H]1C,resazurin,H37RV,21 days,0.5 µg/mL
COc1cc(C=NNC(N)=S)ccc1OC(=O)CN1C(=O)CSC1=O,resazurin,H37RV,,5.23 µM
CCc1cc(=O)c2c(OCC(O)CN3CCC(C)CC3)c3ccoc3c(OC)c2o1 (stereo not shown),resazurin,,21 days,32 µg/mL
CCc1ccc(CCNc2cc(-c3ccccn3)nc3nncn23)cc1,,H37RV,,0.12 µM
O=c1[nH]c2nc(-c3ccncc3)sc2c(=O)n1O,,,,> 100 µM
NNC(=O)c1ccncc1,resazurin,H37RV,5 days,0.03 µg/mL
Fc1cccc(CCOc2cc(-c3ccccn3)nc3ncnn23)c1,,H37RV,,> 100 µM
CCc1cc(=O)c2c(OCC(O)CNC(C)(C)C)c3ccoc3c(OC)c2o1 (stereo not shown),resazurin,,21 days,32 µg/mL
CC(C)c1nc2[nH]c(=O)n(O)c(=O)c2s1,,,,65.4 µM
CC(=O)NC[C@H]1CN(c2ccc(N3CCOCC3)c(F)c2)C(=O)O1,resazurin,H37RV,21 days,0.003 µg/mL
c1ccc(CCOc2cc(-c3ccccn3)nc3ncnn23)cc1,,H37RV,,> 100 µM
